Reference: article PMC5905335 (Cancer discovery, 2017)
Where “and” joins values, the source holds several entries; their conditions need not be identical. Identical values can stand only once. Like-named read-outs stand apart in the source and are kept apart here.

How the values were obtained:
[1] = format: in vivo; conditions: Part 1 and Part 2; none considered related to study treatment
[2] = Plasma pharmacokinetics after single and multiple daily dosing; conditions: human, in vivo; for Vd/F: Vz/F; for half-life: t1/2, mean (SD)
[3] = test system: PARP; experiment: PBMC PARP activity; format: in vivo, human
[4] = test system: BRCA mutation–associated breast cancer; experiment: Antitumor activity; format: in vivo, human; conditions: 1.0 mg/day, BRCA1/2 mutation
Outline: (§1)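 Adults with advanced solid tumours received oral test compound 1.0 mg once daily, continuously in 28-day cycles, in the expansion part. Entry required germline BRCA1/2 mutation confirmed by BRACAnalysis or local laboratory (ovarian/peritoneal, breast, prostate, pancreatic), DNA repair deficiency, or SCLC or Ewing sarcoma. Investigators assessed response by RECIST 1.1. ORR had exact 95% CI (Clopper–Pearson); PFS was estimated by Kaplan–Meier.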

[5] = test system: BRCA-mutated ovarian cancer; experiment: Antitumor activity; format: in vivo, human
Outline: as §1

[6] = test system: small cell lung cancer; experiment: Antitumor activity; format: in vivo, human; conditions: 1.0 mg/day
Outline: as §1

[7] = test system: pancreatic cancer; experiment: Antitumor activity; format: in vivo, human
Outline: as §1

[8] = test system: Ewing sarcoma; experiment: Antitumor activity; format: in vivo, human; conditions: 1.0 mg/day, n = 13, CR + PR + SD ≥16 weeks
Outline: as §1

[9] = Urinary elimination of parent compound; format: in vivo, human; conditions: daily dosing between 0.025 and 1.1 mg
Outline: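 In dose escalation, fasted patients took a single oral dose, with PK sampling over 1 week. They then took the dose once daily for 28 days, followed by a 1-week break for sampling (doses 0.025–1.1 mg/day, 3+3 design). Urine was assayed by validated LC/MS-MS (LLOQ 25.0 pg/mL). Ae0–24, Fe0–24 and ARC0–24 came from noncompartmental analysis.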

[10] = test system: PARP–DNA complexes; conditions: in vitro, comparison with other PARP1/2 inhibitors, cited from earlier work
[11] = test system: PARP1/2; conditions: cited from earlier work

Compound: Cn1ncnc1[C@H]1c2n[nH]c(=O)c3cc(F)cc(c23)N[C@@H]1c1ccc(F)cc1 [talazoparib]
- deaths associated with an AE during the study [1]: eight
- dose proportionality parameter β for AUC0–24, estimate (95% CI) [2]: 0.95 (0.84–1.05)
- dose proportionality parameter β for Cmax, estimate (95% CI) [2]: 1.11 (1.01–1.20)
- time to maximum plasma concentration (Cmax) [2]: ≤ 2 h
- AUC(0-inf) ([2]; 0.025 mg): 5.33 ng·h/mL
- AUC(0-t) ([2]; 0.025 mg, AUC0–24, mean (SD)): 0.952 ng·h/mL
- AUC(0-t) ([2]; 0.025 mg, AUC0–t, mean (SD)): 3.6 ng·h/mL
- Cmax ([2]; 0.025 mg, mean (SD)): 0.06 ng/mL
- Tmax ([2]; 0.025 mg, Tmax, median (min, max)): 7.92 h
- Vd/F ([2]; 0.025 mg, mean (SD)): 756 L
- half-life ([2]; 0.025 mg): 100 h
- AUC(0-inf) ([2]; 0.05 mg): 8.32 ng·h/mL
- AUC(0-t) ([2]; 0.05 mg, AUC0–24, mean (SD)): 1.16 ng·h/mL
- AUC(0-t) ([2]; 0.05 mg, AUC0–t, mean (SD)): 5.34 ng·h/mL
- Cmax ([2]; 0.05 mg, mean (SD)): 0.0797 ng/mL
- Vd/F ([2]; 0.05 mg, mean (SD)): 1240 L
- half-life ([2]; 0.05 mg): 129 h
- AUC(0-inf) ([2]; 0.1 mg): 37.6 ng·h/mL
- AUC(0-t) ([2]; 0.1 mg, AUC0–24, mean (SD)): 3.16 ng·h/mL
- Cmax ([2]; 0.1 mg, mean (SD)): 0.214 ng/mL
- Tmax ([2]; 0.1 mg, Tmax, median (min, max)): 1.02 h
- Vd/F ([2]; 0.1 mg, mean (SD)): 839 L
- half-life ([2]; 0.1 mg): 229 h
- AUC(0-inf) ([2]; 0.2 mg): 92.7 ng·h/mL
- Tmax ([2]; 0.2 mg): 1.03 h
- AUC(0-t) ([2]; 0.2 mg, AUC0–24, mean (SD)): 9.13 ng·h/mL
- AUC(0-t) ([2]; 0.2 mg, AUC0–t, mean (SD)): 39.3 ng·h/mL
- Cmax ([2]; 0.2 mg, mean (SD)): 0.788 ng/mL
- Vd/F ([2]; 0.2 mg, mean (SD)): 678 L
- half-life ([2]; 0.2 mg): 212 h
- AUC(0-inf) ([2]; 0.4 mg): 60.1 ng·h/mL
- AUC(0-t) ([2]; 0.4 mg, AUC0–24, mean (SD)): 13.5 ng·h/mL
- AUC(0-t) ([2]; 0.4 mg, AUC0–t, mean (SD)): 43.7 ng·h/mL
- Cmax ([2]; 0.4 mg, mean (SD)): 1.83 ng/mL
- Tmax ([2]; 0.4 mg, Tmax, median (min, max)): 2.03 h
- Vd/F ([2]; 0.4 mg, mean (SD)): 1050 L
- half-life ([2]; 0.4 mg): 102 h
- AUC(0-inf) ([2]; 0.6 mg): 120 ng·h/mL
- AUC(0-t) ([2]; 0.6 mg, AUC0–24, mean (SD)): 37.9 ng·h/mL
- AUC(0-t) ([2]; 0.6 mg, AUC0–t, mean (SD)): 97.9 ng·h/mL
- Cmax ([2]; 0.6 mg, mean (SD)): 4.1 ng/mL
- Tmax ([2]; 0.6 mg, Tmax, median (min, max)): 0.835 h
- Vd/F ([2]; 0.6 mg, mean (SD)): 441 L
- half-life ([2]; 0.6 mg): 58.6 h
- AUC(0-inf) ([2]; 0.9 mg): 188 ng·h/mL
- AUC(0-t) ([2]; 0.9 mg, AUC0–24, mean (SD)): 58.2 ng·h/mL
- AUC(0-t) ([2]; 0.9 mg, AUC0–t, mean (SD)): 160 ng·h/mL
- Cmax ([2]; 0.9 mg, mean (SD)): 6.1 ng/mL
- Tmax ([2]; 0.9 mg, Tmax, median (min, max)): 2 h
- Vd/F ([2]; 0.9 mg, mean (SD)): 468 L
- half-life ([2]; 0.9 mg): 60.4 h
- AUC(0-inf) ([2]; 1 mg): 200 ng·h/mL
- AUC(0-t) ([2]; 1 mg, AUC0–24, mean (SD)): 85.1 ng·h/mL
- AUC(0-t) ([2]; 1 mg, AUC0–t, mean (SD)): 182 ng·h/mL
- Cmax ([2]; 1 mg, mean (SD)): 10.6 ng/mL
- Tmax ([2]; 1 mg, Tmax, median (min, max)): 1.03 h
- Vd/F ([2]; 1 mg, mean (SD)): 415 L
- half-life ([2]; 1 mg): 52.9 h
- AUC(0-inf) ([2]; 1.1 mg): 235 ng·h/mL
- AUC(0-t) ([2]; 1.1 mg, AUC0–24, mean (SD)): 91.6 ng·h/mL
- AUC(0-t) ([2]; 1.1 mg, AUC0–t, mean (SD)): 201 ng·h/mL
- Cmax ([2]; 1.1 mg, mean (SD)): 13.2 ng/mL
- Tmax ([2]; 1.1 mg, Tmax, median (min, max)): 1 h
- Vd/F ([2]; 1.1 mg, mean (SD)): 549 L
- half-life ([2]; 1.1 mg): 71 h
- PARP activity, mean (SD) ([3]; multiple dosing 0.025 mg/day, n = 3): 172 (206) % baseline
- PARP activity, mean (SD) ([3]; multiple dosing 0.05 mg/day, n = 3): 141 (52.5) % baseline
- PARP activity, mean (SD) ([3]; multiple dosing 0.1 mg/day, n = 3): 102 (98.0) % baseline
- PARP activity, mean (SD) ([3]; multiple dosing 0.2 mg/day, n = 3): 14.7 (5.04) % baseline
- PARP activity, mean (SD) ([3]; multiple dosing 0.4 mg/day, n = 3): 111 (96.5) % baseline
- PARP activity, mean (SD) ([3]; multiple dosing 0.6 mg/day, n = 4): 24.7 (8.19) % baseline
- PARP activity, mean (SD) ([3]; multiple dosing 0.9 mg/day, n = 4): 34.7 (27.4) % baseline
- PARP activity, mean (SD) ([3]; multiple dosing 1.1 mg/day, n = 2): 16.3 (5.63) % baseline
- Median PFS ([4]; n = 14): 34.6 weeks
- ORR ([4]; n = 14): 50.0%
- CBR ([4]; n = 14, CR + PR + SD ≥24 weeks): 85.7%
- Median PFS ([5]; 1.0 mg/day, ovarian/peritoneal, BRCA1/2 mutation, analysis on 14 patients): 36.4 weeks and 36.4 ^c weeks
- ORR ([5]; 1.0 mg/day, ovarian/peritoneal, BRCA1/2 mutation, n = 12): 41.7%
- CBR ([5]; 1.0 mg/day, ovarian/peritoneal, BRCA1/2 mutation, n = 12, CR + PR + SD ≥24 weeks): 66.7%
- CBR lasting at least 24 weeks ([5]; any dose level, BRCA-mutated ovarian cancer with measurable disease, n = 25): 76%
- Median PFS ([6]; SCLC, n = 23): 11.1 weeks
- ORR ([6]; SCLC, n = 23): 8.7%
- CBR ([6]; SCLC, n = 23, CR + PR + SD ≥16 weeks): 26.1%
- duration of response ([6]; the two SCLC patients with PR): 12.0 weeks
- ORR ([7]; 1.0 mg/day, pancreatic, n = 10): 20.0%
- CBR ([7]; 1.0 mg/day, pancreatic, n = 10, CR + PR + SD ≥16 weeks): 30.0%
- CBR ≥16 weeks ([7]; 13 patients with pancreatic cancer from Part 1 and Part 2): 31%
- CBR [8]: 23.1%
- urinary elimination kinetics of the parent compound [9]: linear urinary elimination kinetics
- trapping PARP–DNA complexes at sites of single-strand DNA breaks [10]: most potent PARP1/2 inhibitor in vitro
- trapping PARP–DNA complexes at sites of single-strand DNA breaks ([10]; listed as Talazoparib): superior in trapping PARP–DNA
- catalytic activity compared with olaparib and rucaparib [11]: equivalent catalytic activity to olaparib and rucaparib
